# Measured values from ChEMBL document CHEMBL4689842, “EUbOPEN Chemogenomics Library wave 1” (2021).
# Legend:
# Type in all cases: toxicity, cell-based
# [1] = tested on: Fibroblast; assay: Incucyte cell viability with human fibroblast; details: 10 µM, compound concentration 10 uM; note: filed as whole numbers so only -1 and 0 and 1 occur
# [2] = tested on: U2OS; assay: Incucyte cell viability with U2OS; details: human, 10 µM, compound concentration 10 uM; note: filed as whole numbers so only -1 and 0 and 1 occur
# [3] = tested on: Fibroblast; assay: Multiplex assay against human fibroblast
# In short: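 Hoechst33342, BioTracker Green Microtubule Cytoskeleton Dye, MitoTracker Red and Annexin V Alexa Fluor 680 were added to live cells at seeding, and imaging on a CQ1 microscope at 37°C and 5% CO2 followed compound addition. Gating by CellPathfinder machine learning separated cells into Hoechst high-intensity objects or normal cells, then normal cells into healthy, pyknosed or fragmented nuclei, then pyknosed cells into mitotic or apoptotic. Per cents of healthy-nucleus cells are reported for the tubulin, mitochondrial-mass and membrane-permeability phenotypes.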
# [4] = tested on: HEK-293T; assay: Incucyte cell viability with HEK293T; details: human, 10 µM, compound concentration 10 uM; note: filed as whole numbers so only -1 and 0 and 1 occur
# [5] = 6 h, replicate number 1, timepoint 6 hours
# [6] = 12 h, replicate number 1, timepoint 12 hours
# [7] = 18 h, replicate number 1, timepoint 18 hours
# [8] = 24 h, replicate number 1, timepoint 24 hours
# [9] = 12 h, 1 µM, compound concentration 1 uM, replicate 1
# [10] = 12 h, 1 µM, compound concentration 1 uM, replicate 2
# [11] = 12 h, 10 µM, compound concentration 10 uM, replicate 1
# [12] = 12 h, 10 µM, compound concentration 10 uM, replicate 2
# [13] = 24 h, 1 µM, compound concentration 1 uM, replicate 1
# [14] = 24 h, 1 µM, compound concentration 1 uM, replicate 2
# [15] = 24 h, 10 µM, compound concentration 10 uM, replicate 1
# [16] = 24 h, 10 µM, compound concentration 10 uM, replicate 2
# [17] = 48 h, 1 µM, compound concentration 1 uM, replicate 1
# [18] = 48 h, 1 µM, compound concentration 1 uM, replicate 2
# [19] = 48 h, 10 µM, compound concentration 10 uM, replicate 1
# [20] = 48 h, 10 µM, compound concentration 10 uM, replicate 2
smiles,measurement,setting,value
C[C@@H](Oc1cc(-n2cnc3ccc(CN4CCN(C)CC4)cc32)sc1C(N)=O)c1ccccc1C(F)(F)F [GSK-461364],Growth Rate,"[1]; 0 h, replicate number 2, timepoint 0 hours",0
same,Growth Rate,[1]; [5],0
same,Growth Rate,"[1]; 6 h, replicate number 2, timepoint 6 hours",1
same,Growth Rate,[1]; [6],0
same,Growth Rate,[1]; [7],0
same,Growth Rate,[1]; [8],0
same,Growth Rate,[2]; [5],1
same,Growth Rate,[2]; [6],0
same,Growth Rate,[2]; [7],0
same,Growth Rate,[2]; [8],0
same,Population Apoptotic (%),[3]; [9],75%
same,Population Fragmented Nuclei (%),[3]; [9],30%
same,Population Healthy Nuclei (%),[3]; [9],36%
same,Population Hoechst High Intensity Objects (%),[3]; [9],14%
same,Population Membrane Permeable-Phenotype (%),[3]; [9],34%
same,Population Mitochondria Different-Phenotype (%),[3]; [9],11%
same,Population Mitotic Cells (%),[3]; [9],25%
same,Population Normal (%),[3]; [9],85%
same,Population Pyknosed Nuclei (%),[3]; [9],33%
same,Population Tubulin-Different-Phenotype (%),[3]; [9],69%
same,Population Apoptotic (%),[3]; [10],12%
same,Population Fragmented Nuclei (%),[3]; [10],12%
same,Population Healthy Nuclei (%),[3]; [10],71%
same,Population Hoechst High Intensity Objects (%),[3]; [10],4%
same,Population Membrane Permeable-Phenotype (%),[3]; [10],12%
same,Population Mitochondria Different-Phenotype (%),[3]; [10],35%
same,Population Mitotic Cells (%),[3]; [10],87%
same,Population Normal (%),[3]; [10],95%
same,Population Pyknosed Nuclei (%),[3]; [10],16%
same,Population Tubulin-Different-Phenotype (%),[3]; [10],30%
same,Population Apoptotic (%),[3]; [11],78%
same,Population Fragmented Nuclei (%),[3]; [11],29%
same,Population Healthy Nuclei (%),[3]; [11],40%
same,Population Hoechst High Intensity Objects (%),[3]; [11],25%
same,Population Membrane Permeable-Phenotype (%),[3]; [11],21%
same,Population Mitochondria Different-Phenotype (%),[3]; [11],47%
same,Population Mitotic Cells (%),[3]; [11],21%
same,Population Normal (%),[3]; [11],74%
same,Population Pyknosed Nuclei (%),[3]; [11],30%
same,Population Tubulin-Different-Phenotype (%),[3]; [11],90%
same,Population Apoptotic (%),[3]; [12],40%
same,Population Fragmented Nuclei (%),[3]; [12],13%
same,Population Healthy Nuclei (%),[3]; [12],55%
same,Population Hoechst High Intensity Objects (%),[3]; [12],9%
same,Population Membrane Permeable-Phenotype (%),[3]; [12],71%
same,Population Mitochondria Different-Phenotype (%),[3]; [12],100%
same,Population Mitotic Cells (%),[3]; [12],59%
same,Population Normal (%),[3]; [12],90%
same,Population Pyknosed Nuclei (%),[3]; [12],31%
same,Population Tubulin-Different-Phenotype (%),[3]; [12],100%
same,Population Apoptotic (%),[3]; [13],70%
same,Population Fragmented Nuclei (%),[3]; [13],31%
same,Population Healthy Nuclei (%),[3]; [13],44%
same,Population Hoechst High Intensity Objects (%),[3]; [13],17%
same,Population Membrane Permeable-Phenotype (%),[3]; [13],12%
same,Population Mitochondria Different-Phenotype (%),[3]; [13],25%
same,Population Mitotic Cells (%),[3]; [13],29%
same,Population Normal (%),[3]; [13],82%
same,Population Pyknosed Nuclei (%),[3]; [13],24%
same,Population Tubulin-Different-Phenotype (%),[3]; [13],80%
same,Population Apoptotic (%),[3]; [14],50%
same,Population Fragmented Nuclei (%),[3]; [14],14%
same,Population Healthy Nuclei (%),[3]; [14],68%
same,Population Hoechst High Intensity Objects (%),[3]; [14],4%
same,Population Membrane Permeable-Phenotype (%),[3]; [14],18%
same,Population Mitochondria Different-Phenotype (%),[3]; [14],35%
same,Population Mitotic Cells (%),[3]; [14],50%
same,Population Normal (%),[3]; [14],95%
same,Population Pyknosed Nuclei (%),[3]; [14],17%
same,Population Tubulin-Different-Phenotype (%),[3]; [14],28%
same,Population Apoptotic (%),[3]; [15],60%
same,Population Fragmented Nuclei (%),[3]; [15],35%
same,Population Healthy Nuclei (%),[3]; [15],42%
same,Population Hoechst High Intensity Objects (%),[3]; [15],43%
same,Population Membrane Permeable-Phenotype (%),[3]; [15],35%
same,Population Mitochondria Different-Phenotype (%),[3]; [15],54%
same,Population Mitotic Cells (%),[3]; [15],40%
same,Population Normal (%),[3]; [15],56%
same,Population Pyknosed Nuclei (%),[3]; [15],22%
same,Population Tubulin-Different-Phenotype (%),[3]; [15],78%
same,Population Apoptotic (%),[3]; [16],82%
same,Population Fragmented Nuclei (%),[3]; [16],10%
same,Population Healthy Nuclei (%),[3]; [16],47%
same,Population Hoechst High Intensity Objects (%),[3]; [16],6%
same,Population Membrane Permeable-Phenotype (%),[3]; [16],90%
same,Population Mitochondria Different-Phenotype (%),[3]; [16],100%
same,Population Mitotic Cells (%),[3]; [16],17%
same,Population Normal (%),[3]; [16],93%
same,Population Pyknosed Nuclei (%),[3]; [16],41%
same,Population Tubulin-Different-Phenotype (%),[3]; [16],100%
same,Population Apoptotic (%),[3]; [17],70%
same,Population Fragmented Nuclei (%),[3]; [17],42%
same,Population Healthy Nuclei (%),[3]; [17],44%
same,Population Hoechst High Intensity Objects (%),[3]; [17],21%
same,Population Membrane Permeable-Phenotype (%),[3]; [17],20%
same,Population Mitochondria Different-Phenotype (%),[3]; [17],8%
same,Population Mitotic Cells (%),[3]; [17],30%
same,Population Normal (%),[3]; [17],78%
same,Population Pyknosed Nuclei (%),[3]; [17],13%
same,Population Tubulin-Different-Phenotype (%),[3]; [17],76%
same,Population Apoptotic (%),[3]; [18],25%
same,Population Fragmented Nuclei (%),[3]; [18],31%
same,Population Healthy Nuclei (%),[3]; [18],62%
same,Population Hoechst High Intensity Objects (%),[3]; [18],12%
same,Population Membrane Permeable-Phenotype (%),[3]; [18],18%
same,Population Mitochondria Different-Phenotype (%),[3]; [18],11%
same,Population Mitotic Cells (%),[3]; [18],75%
same,Population Normal (%),[3]; [18],87%
same,Population Pyknosed Nuclei (%),[3]; [18],5%
same,Population Tubulin-Different-Phenotype (%),[3]; [18],34%
same,Population Apoptotic (%),[3]; [19],90%
same,Population Fragmented Nuclei (%),[3]; [19],52%
same,Population Healthy Nuclei (%),[3]; [19],31%
same,Population Hoechst High Intensity Objects (%),[3]; [19],45%
same,Population Membrane Permeable-Phenotype (%),[3]; [19],22%
same,Population Mitochondria Different-Phenotype (%),[3]; [19],45%
same,Population Mitotic Cells (%),[3]; [19],9%
same,Population Normal (%),[3]; [19],54%
same,Population Pyknosed Nuclei (%),[3]; [19],15%
same,Population Tubulin-Different-Phenotype (%),[3]; [19],68%
same,Population Apoptotic (%),[3]; [20],75%
same,Population Fragmented Nuclei (%),[3]; [20],39%
same,Population Healthy Nuclei (%),[3]; [20],58%
same,Population Hoechst High Intensity Objects (%),[3]; [20],38%
same,Population Membrane Permeable-Phenotype (%),[3]; [20],5%
same,Population Mitochondria Different-Phenotype (%),[3]; [20],27%
same,Population Mitotic Cells (%),[3]; [20],25%
same,Population Normal (%),[3]; [20],61%
same,Population Pyknosed Nuclei (%),[3]; [20],2%
same,Population Tubulin-Different-Phenotype (%),[3]; [20],84%
same,Growth Rate,[4]; [5],0
same,Growth Rate,[4]; [6],0
same,Growth Rate,[4]; [7],0
same,Growth Rate,[4]; [8],0
